Laboratory results: ChEMBL document CHEMBL1122413, “Chloralanyl and propargylglycyl dipeptides. Suicide substrate containing antibacterials” (1983)
≈ marks a conversion by molar mass, not a printed value. Where a SMILES comes first, the peptide text is derived from it. [ ]: non-standard residue; d: D form. Pra = C#CC[CH](N)C(=O)O

What was measured:
[1] = system: Escherichia coli; experiment: Minimum inhibitory concentration against Escherichia coli; format: functional
In short: (§1)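 Agar dilution on defined peptide susceptibility medium with peptide in serial twofold dilutions. Strains subcultured on blood or chocolate agar. Inoculum from overnight culture in liquid peptide medium, diluted to approx 1×10^7 cfu/mL, applied by Steers replicator. Plates incubated overnight at 37 °C. MIC taken as lowest concentration permitting fewer than ten colonies at 16–18 h.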

[2] = system: Klebsiella aerogenes; experiment: Minimum inhibitory concentration against Enterobacter aerogenes; format: functional; in short: as §1
[3] = system: Enterobacter cloacae; experiment: Minimum inhibitory concentration against Enterobacter cloacae; format: functional; in short: as §1
[4] = system: Haemophilus influenzae; experiment: Minimum inhibitory concentration against Hemophilus influenzae; format: functional
In short: (§2)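 Agar dilution on defined peptide susceptibility medium with hemin (25 μg/mL), NAD (25 μg/mL) and Isovitalex (1%) added, peptide in serial twofold dilutions. Colonies from overnight chocolate or blood agar resuspended in liquid peptide medium to 10⁸ cfu/mL, applied by Steers replicator. Incubation overnight at 37 °C under 7% CO₂. MIC: lowest concentration giving fewer than ten colonies at 16–18 h.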

[5] = system: Klebsiella pneumoniae; experiment: Minimum inhibitory concentration against Klebsiella pneumoniae; format: functional; in short: as §1
[6] = system: Morganella morganii; experiment: Minimum inhibitory concentration against Morganella morganii; format: functional; in short: as §1
[7] = system: Pseudomonas aeruginosa; experiment: Minimum inhibitory concentration against Pseudomonas aeruginosa; format: functional; in short: as §1
[8] = system: Proteus mirabilis; experiment: Minimum inhibitory concentration against Proteus mirabilis; format: functional; in short: as §1
[9] = system: Salmonella typhimurium; experiment: Minimum inhibitory concentration against Salmonella Typhimurium; format: functional, Salmonella enterica subsp. enterica serovar Typhimurium; details: Salmonella enterica; in short: as §1
[10] = system: Serratia marcescens; experiment: Minimum inhibitory concentration against Serratia marcescens; format: functional; in short: as §1
[11] = system: Shigella flexneri; experiment: Minimum inhibitory concentration against Shigella flexneri; format: functional; in short: as §1
[12] = system: Staphylococcus epidermidis; experiment: Minimum inhibitory concentration against Staphylococcus epidermidis; format: functional; in short: as §1
[13] = system: Streptococcus agalactiae; experiment: Minimum inhibitory concentration against Streptococcus agalactiae; format: functional; in short: as §2
[14] = system: Staphylococcus aureus; experiment: Minimum inhibitory concentration against Staphylococcus aureus; format: functional; in short: as §1
[15] = system: Enterococcus faecalis; experiment: Minimum inhibitory concentration against Streptococcus faecalis; format: functional; in short: as §1
[16] = system: Streptococcus pyogenes; experiment: Minimum inhibitory concentration against Streptococcus pyogenes; format: functional; in short: as §2

Row | SMILES | MIC [1] [µg/mL] | MIC [2] [µg/mL] | MIC [3] [µg/mL] | MIC [4] [µg/mL] | MIC [5] [µg/mL] | MIC [6] [µg/mL] | MIC [7] [µg/mL] | MIC [8] [µg/mL] | MIC [9] [µg/mL] | MIC [10] [µg/mL] | MIC [11] [µg/mL] | MIC [12] [µg/mL] | MIC [13] [µg/mL] | MIC [14] [µg/mL] | MIC [15] [µg/mL] | MIC [16] [µg/mL]
1 | N[C@H](CCl)C(=O)O | 6.25 (≈ 50.6 µM) | 12.5 (≈ 101 µM) | 100 (≈ 809 µM) | 6.25 (≈ 50.6 µM) | 100 (≈ 809 µM) | > 100 | > 100 | > 100 | 100 (≈ 809 µM) | 25 (≈ 202 µM) | 50 (≈ 405 µM) | 25 (≈ 202 µM) | 12.5 (≈ 101 µM) | 12.5 (≈ 101 µM) | 50 (≈ 405 µM) | 12.5 (≈ 101 µM)
2 | C#CCC(N)C(=O)N[C@@H](C)C(=O)O.O=C(O)C(F)(F)F (stereo not given in full) | > 100 | > 100 | > 100 | > 100 | > 100 | > 100 | > 100 | > 100 | > 100 | > 100 | > 100 | 3.12 | > 100 | 50 | > 100 | > 100
3 | C#CC[C@@H](NC(=O)[C@H](C)N)C(=O)O.O=C(O)C(F)(F)F | > 100 | > 100 | > 100 | > 100 | > 100 | > 100 | > 100 | > 100 | > 100 | > 100 | > 100 | > 100 | > 100 | > 100 | > 100 | > 100
4 | C[C@H](NC(=O)[C@@H](N)CCl)C(=O)O.O=C(O)C(F)(F)F | > 100 | > 100 | > 100 | > 100 | > 100 | > 100 | > 100 | > 100 | > 100 | > 100 | > 100 | 0.025 | 0.39 | 0.05 | > 100 | > 100
5 | C#CCC(NC(=O)[C@H](C)N)C(=O)O.O=C(O)C(F)(F)F (stereo not given in full) | > 100 | > 100 | > 100 | > 100 | > 100 | > 100 | > 100 | > 100 | > 100 | > 100 | > 100 | 3.12 | 50 | > 100 | > 100 | > 100
6 | C#CC[C@H](NC(=O)[C@@H](N)CC#C)C(=O)O.O=C(O)C(F)(F)F (H-[Pra]-[Pra]-OH) | 25 | > 100 | 50 | > 100 | > 100 | > 100 | > 100 | > 100 | > 100 | > 100 | 12.5 | 0.78 | 3.12 | 3.12 | > 100 | > 100
7 | N[C@@H](CCl)C(=O)O | > 100 | > 100 | > 100 | > 100 | > 100 | > 100 | > 100 | > 100 | > 100 | > 100 | > 100 | 25 (≈ 202 µM) | 3.12 (≈ 25.3 µM) | 3.12 (≈ 25.3 µM) | > 100 | 3.12 (≈ 25.3 µM)
8 | C[C@@H](N)C(=O)N[C@H](C)C(=O)O.O=C(O)C(F)(F)F | > 100 | > 100 | > 100 | > 100 | > 100 | > 100 | > 100 | > 100 | > 100 | > 100 | > 100 | > 100 | > 100 | > 100 | > 100 | > 100
9 | C#CC[C@H](NC(=O)[C@H](C)N)C(=O)O.O=C(O)C(F)(F)F | > 100 | > 100 | > 100 | > 100 | > 100 | > 100 | > 100 | > 100 | > 100 | > 100 | > 100 | 1.56 | 100 | > 100 | 100 | > 100
10 | C[C@H](N)C(=O)N[C@@H](CCl)C(=O)O.O=C(O)C(F)(F)F | > 100 | > 100 | > 100 | > 100 | > 100 | > 100 | > 100 | > 100 | > 100 | > 100 | > 100 | 0.0125 | 0.2 | 0.0125 | > 100 | > 100
11 | C#CC[C@@H](N)C(=O)N[C@@H](C)C(=O)O.O=C(O)C(F)(F)F | > 100 | > 100 | > 100 | > 100 | > 100 | > 100 | > 100 | > 100 | > 100 | > 100 | > 100 | > 100 | > 100 | > 100 | > 100 | > 100
12 | C#CC[C@H](NC(=O)[C@@H](N)CCl)C(=O)O.O=C(O)C(F)(F)F | 3.12 | 25 | 25 | 1.56 | > 100 | > 100 | > 100 | > 100 | > 100 | > 100 | 3.12 | 0.05 | 0.39 | 0.1 | 3.12 | 25
13 | CSCC[C@H](N)C(=O)N[C@@H](CCl)C(=O)O.O=C(O)C(F)(F)F | 1.56 | 6.25 | 6.25 | 0.78 | > 100 | 50 | > 100 | 100 | > 100 | 50 | > 100 | 0.025 | 0.2 | 0.025 | 0.39 | > 100
14 | C#CC[C@H](N)C(=O)N[C@@H](C)C(=O)O.O=C(O)C(F)(F)F | > 100 | > 100 | > 100 | > 100 | > 100 | > 100 | > 100 | > 100 | > 100 | > 100 | > 100 | 1.56 | > 100 | > 100 | > 100 | > 100
15 | N[C@@H](CCl)C(=O)N[C@@H](CCl)C(=O)O.O=C(O)C(F)(F)F | 1.56 | 25 | 12.5 | 1.56 | > 100 | 50 | > 100 | 50 | > 100 | > 100 | 12.5 | 0.05 | 0.39 | 0.05 | 3.12 | 1.56
16 | C#CCC(N)C(=O)NC(CC#C)C(=O)O.O=C(O)C(F)(F)F (stereo not given) (H-[Pra]-[Pra]-OH; configuration not given here) | > 100 | > 100 | > 100 | > 100 | > 100 | > 100 | > 100 | > 100 | > 100 | > 100 | > 100 | 3.12 | 6.25 | 12.5 | > 100 | > 100
17 | CCC[C@H](N)C(=O)N[C@@H](CCl)C(=O)O.O=C(O)C(F)(F)F | 1.56 | > 100 | 6.25 | 0.78 | > 100 | 50 | > 100 | 12.5 | > 100 | > 100 | > 100 | 0.025 | 0.2 | 0.025 | 0.39 | > 100
18 | C#CCC(NC(=O)[C@H](N)CCl)C(=O)O.O=C(O)C(F)(F)F (stereo not given in full) | > 100 | > 100 | > 100 | > 100 | > 100 | > 100 | > 100 | > 100 | > 100 | > 100 | > 100 | > 100 | > 100 | > 100 | > 100 | > 100
19 | C#CC[C@H](N)C(=O)O | > 100 | > 100 | > 100 | > 100 | > 100 | > 100 | > 100 | > 100 | > 100 | > 100 | > 100 | > 100 | > 100 | > 100 | > 100 | > 100
20 | C[C@H](N)C(=O)N[C@H](CCl)C(=O)O.O=C(O)C(F)(F)F | > 100 | > 100 | > 100 | > 100 | > 100 | > 100 | > 100 | > 100 | > 100 | > 100 | > 100 | > 100 | > 100 | > 100 | > 100 | > 100
